Laboratory results as given in ChEMBL document CHEMBL4359883, “4(1H)-quinolone derivatives overcome acquired resistance to anti-microtubule agents by targeting the colchicine site of β-tubulin” (Eur J Med Chem, 2019).
Active and inactive are the calls of the source. The calls are words filed in the database; no cut-off is given here.

Columns and labels:
[1] = species on record: Homo sapiens; experiment: Induction of mitotic arrest in human KBtax cells assessed as increase in p-HH3 expression at 30 to 60 nM after 24 hrs by immunoblotting analysis; type: functional, cell-based
[2] = molecular target: ATP-dependent translocase ABCB1 (Homo sapiens, UniProt P08183); experiment: Inhibition of P-gp efflux in human KBtax cells at 30 to 120 nM after 1 hr by flow cytometry; type: cell-based
Method in brief: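 KBtax cells (2.5×10^5 per test) loaded with rhodamine in cold medium on ice for 1 h. Then resuspended in 37 °C medium with compound and held 1 h at 37 °C for efflux. Retained fluorescence measured by flow cytometry; verapamil used as P-gp inhibitor reference.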

[3] = test system: CL1-0; experiment: Induction of cell cycle arrest in human CL1-0 cells assessed as accumulation at mitotic phase after 24 hrs by high content imaging analysis; type: functional, cell-based
Method in brief: (§1)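 Cells exposed for 24 h, stained for phospho-histone H3 (S10), and imaged by high-content imaging. Mitotic index taken as the fraction of p-HH3-positive cells. Mean ± SD.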

[4] = test system: COLO 205; experiment: Antiproliferative activity against human COLO205 cells assessed as reduction in cell viability after 72 hrs by MTS assay; type: functional, cell-based; details: COLO 205, 72 h
Method in brief: (§2)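 Cells plated at 2000/well, cultured overnight, then exposed to a range of compound concentrations for 72 h. MTS reagent added for 1–4 h at 37 °C and absorbance read at 490 nm. Cultured in RPMI 1640 or DMEM with 10% heat-inactivated FBS under 5% CO2. Data are the mean of three determinations.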

[5] = test system: MOLT-4; experiment: Antiproliferative activity against human MOLT4 cells assessed as reduction in cell viability after 72 hrs by MTS assay; type: functional, cell-based; details: MOLT-4, 72 h; method in brief: as §2
[6] = molecular target: T1, Tubulin (Homo sapiens) (UniProt P68371+Q9H4B7+P0DPH7+P68366+Q13509+Q71U36+P04350+Q3ZCM7+P07437+P68363+Q9BQE3+Q6PEY2+Q13885+Q9BVA1+Q9BUF5); experiment: Induction of microtubule depolymerization in human NCI-H1975 cells at 40 nM after 6 hrs by DAPI staining based DAPI staining based confocal microscopic analysis; type: cell-based
Method in brief: (§3)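 Cells exposed for 6 h, fixed in 3.7% paraformaldehyde, permeabilized with 0.1% Triton X-100. Stained with anti-α-tubulin (1:1000) overnight at 4 °C, FITC secondary 1 h at 37 °C, nuclei counterstained with DAPI. Imaged by confocal laser scanning microscopy.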

[7] = Cytotoxicity against human NHFB cells assessed as reduction in cell viability after 72 hrs by MTS assay; type: cell-based
Method in brief: (§4)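 Cells plated at 2000 per well, cultured overnight, then exposed to a range of compound concentrations for 72 h. MTS reagent added, 1–4 h at 37 °C, absorbance read at 490 nm. Mean of three determinations.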

[8] = test system: CL1-0; experiment: Induction of apoptosis in human CL1-0 cells assessed as bax protein expression after 24 hrs by immunoblotting analysis; type: functional, cell-based
[9] = molecular target: T1, Tubulin (Homo sapiens); experiment: Binding affinity to tubulin (unknown origin) assessed as increase in Beta-col fragment production at 100 uM after 30 mins by coomassie brilliant blue staining based trypsin proteolysis assay; type: protein-complex assay
Method in brief: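 Tubulin (1 mg/mL) preincubated with 100 µM compound for 30 min at 30 °C in 0.1 M MES, 1 mM MgCl2, 1 mM EGTA, pH 6.9. Trypsin added at 25 µg/mL (1:40 w/w) for 10 min on ice. Fragments resolved on 15% SDS-PAGE, stained with Coomassie and quantified by densitometry.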

[10] = test system: NCI-H1975; experiment: Induction of apoptosis in human NCI-H1975 cells assessed as increase in cytochrome c level in cytosol at 40 to 80 nM after 24 hrs by immunoblotting analysis; type: functional, cell-based
[11] = test system: NCI-H1975; experiment: Induction of morphological changes in human NCI-H1975 cells assessed as disruption of mitotic spindle arrangement at 40 nM after 6 hrs by DAPI staining based DAPI staining based confocal microscopic analysis; type: functional, cell-based; method in brief: as §3
[12] = test system: OVCAR-3; experiment: Antiproliferative activity against human OVCAR3 cells assessed as reduction in cell viability after 72 hrs by MTS assay; type: functional, cell-based; details: OVCAR-3, 72 h; method in brief: as §2
[13] = test system: NCI-H1975; experiment: Induction of cell cycle arrest in human NCI-H1975 cells assessed as accumulation at mitotic phase after 24 hrs by high content imaging analysis; type: functional, cell-based; method in brief: as §1
[14] = test system: A549; experiment: Antiproliferative activity against human A549 cells assessed as reduction in cell viability after 72 hrs by MTS assay; type: functional, cell-based; details: A549, 72 h; method in brief: as §2
[15] = Cytotoxicity against human bronchial epithelial cells assessed as reduction in cell viability after 72 hrs by MTS assay; type: cell-based; method in brief: as §4

Sequence of ATP-dependent translocase ABCB1 (P08183 whole entry): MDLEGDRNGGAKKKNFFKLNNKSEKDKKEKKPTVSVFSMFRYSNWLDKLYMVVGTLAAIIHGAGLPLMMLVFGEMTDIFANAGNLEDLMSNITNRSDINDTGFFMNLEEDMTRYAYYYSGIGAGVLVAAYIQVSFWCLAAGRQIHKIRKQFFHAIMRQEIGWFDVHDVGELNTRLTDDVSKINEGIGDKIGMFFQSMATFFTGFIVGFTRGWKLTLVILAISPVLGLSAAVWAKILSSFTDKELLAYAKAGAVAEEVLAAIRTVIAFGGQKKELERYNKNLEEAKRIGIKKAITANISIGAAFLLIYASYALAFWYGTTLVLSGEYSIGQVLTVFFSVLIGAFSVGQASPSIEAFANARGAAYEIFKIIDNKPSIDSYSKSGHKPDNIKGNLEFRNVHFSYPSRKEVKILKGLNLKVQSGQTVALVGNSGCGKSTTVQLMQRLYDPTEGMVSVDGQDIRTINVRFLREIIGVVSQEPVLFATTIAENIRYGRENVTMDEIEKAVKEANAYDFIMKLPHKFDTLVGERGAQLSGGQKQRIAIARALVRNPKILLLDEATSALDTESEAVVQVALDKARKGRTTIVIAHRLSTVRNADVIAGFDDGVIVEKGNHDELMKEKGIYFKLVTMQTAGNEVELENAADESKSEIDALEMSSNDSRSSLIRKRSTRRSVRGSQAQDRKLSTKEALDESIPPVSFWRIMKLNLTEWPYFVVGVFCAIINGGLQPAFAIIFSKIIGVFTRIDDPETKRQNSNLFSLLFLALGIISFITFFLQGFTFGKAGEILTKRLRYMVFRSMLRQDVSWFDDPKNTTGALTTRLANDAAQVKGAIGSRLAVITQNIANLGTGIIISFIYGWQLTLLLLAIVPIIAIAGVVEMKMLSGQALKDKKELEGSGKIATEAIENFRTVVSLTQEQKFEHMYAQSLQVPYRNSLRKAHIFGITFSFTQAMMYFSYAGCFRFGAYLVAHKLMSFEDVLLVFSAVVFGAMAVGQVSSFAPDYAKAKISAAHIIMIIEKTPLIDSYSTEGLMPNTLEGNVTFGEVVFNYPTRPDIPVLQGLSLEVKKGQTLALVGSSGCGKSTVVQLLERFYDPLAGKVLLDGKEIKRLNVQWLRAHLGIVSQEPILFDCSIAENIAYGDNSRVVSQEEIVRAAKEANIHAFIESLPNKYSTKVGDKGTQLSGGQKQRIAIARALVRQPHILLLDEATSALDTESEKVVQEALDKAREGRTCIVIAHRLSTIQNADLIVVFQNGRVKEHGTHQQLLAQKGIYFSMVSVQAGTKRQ

Row | inhibition (INH) [2] | IC50 [4] | IC50 [5] | Activity [6] | Activity [9] | IC50 [12] | IC50 [14] | SMILES | Activity [1] | Activity [3] | IC50 [7] | Activity [8] | Activity [10] | Activity [11] | Activity [13] | IC50 [15]
1 | Not Active |  |  |  |  |  |  | CCOC(=O)c1ccc2[nH]c(-c3cccc(F)c3)cc(=O)c2c1 | Active |  |  |  |  |  |  | 
2 |  | 0.057 µM | 0.038 µM | Active | Active | 0.028 µM | 0.02 µM | CCOC(=O)c1ccc2nc(-c3ccccc3)cc(O)c2c1 |  | Dose-dependent effect | > 10 µM | Dose-dependent effect | Active | Active | Dose-dependent effect | > 10 µM
